Laboratory results published in ChEMBL document CHEMBL4513216, “Probing the Open Global Health Chemical Diversity Library for Multistage-Active Starting Points for Next-Generation Antimalarials” (ACS Infect Dis, 2020).

assay: Toxicity liver stage against HepG2, at 10uM; assay type: cell-based; parameters: test concentration 10 uM, cell line HepG2-A16-CD81EGFP; details: human, HepG2-A16-CD81EGFP cells; read-out: INHIBITION
Method in brief: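 Uninfected HepG2-A16-CD81EGFP cells, 3 × 10^3 per well, 1536-well, plated on prespotted compound at 10 μM final, parasite-free screening media added to match infected plates; puromycin 10 μM positive, DMSO 0.5% negative; run in parallel with 48 h PbLuc assay at 37 °C, 5% CO2; viability by CellTiter-Glo luminescence, normalized to controls.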

First: COc1ccc(Cl)cc1-c1nc(N)nc(N(C)C)n1
Second: COC(=O)c1ccc(OC)c(Cn2cc(N)cn2)c1
The cytotoxicity at 10 µM of the first is higher: -4.01% for the first, -7.8% for the second.

Going from CC1CCCN(Cc2coc(-c3cccc(F)c3)n2)C1 (stereo not given) to O=C(Cc1cccc(F)c1)NC1CCCc2cn[nH]c21 (stereo not given), the cytotoxicity at 10 µM rises from -16.7% to 16.5%.

Compared with COc1ccc(CN(C)C(=O)CSc2nnc(N)s2)c(OC)c1OC, COc1ccc(C)cc1CNCc1ccc(-n2nc(C)cc2C)nc1 is lower in cytotoxicity at 10 µM: 7.59% for the first, 0.813% for the second.

First: N#Cc1cccnc1N1CCN(C(=O)CCC(=O)c2cccs2)CC1
Second: Cc1ccc2nc(C)c(C)c(C(=O)N3CCN(c4nccs4)CC3)c2c1
The cytotoxicity at 10 µM of the first is lower: -8.7% for the first, 3.96% for the second.

First: CC(=O)Nc1ccc(C(=O)NCCCn2cccc2)cc1
Second: O=C(NCC1CCS(=O)(=O)C1)c1ccc(NC(=O)c2ccco2)cc1 (stereo not given)
The cytotoxicity at 10 µM of the first is lower: -2.66% for the first, 3.25% for the second.

First: COC1(CNC(=O)NCc2ccccc2)CCSC1 (stereo not given)
Second: Cc1ccccc1C1(C(=O)NCCN(C)C)CCOCC1
The cytotoxicity at 10 µM of the first is lower: -2.42% for the first, -1.95% for the second.

First: O=S(=O)(NCCn1ccc(-c2cccs2)n1)C1CC1
Second: CCc1ccc(CN2CCC(CNS(=O)(=O)C3CC3)C2)nc1 (stereo not given)
The cytotoxicity at 10 µM of the first is higher: -0.297% for the first, -4.69% for the second.

First: CC(C)CN1C[C@@H]2CN(S(=O)(=O)c3cccs3)C[C@@H]2C1=O
Second: CC(C)N1CCO[C@H]2CN(C(=O)Cc3cccs3)C[C@H]21
The cytotoxicity at 10 µM of the first is lower: 4.09% for the first, 7.07% for the second.

First: COCCN1C(=O)CCC12CCCN(C(=O)NC(C)C)CC2 (stereo not given)
Second: CCOCC1COCCC12CCN(C(=O)CS(C)(=O)=O)CC2 (stereo not given)
The cytotoxicity at 10 µM of the first is higher: 1.32% for the first, -1.99% for the second.

Going from Cc1ccc(CN2C[C@H]3C[C@H](C(=O)NCC4CC4)N(C)[C@H]3C2)o1 to COc1ccc(CC(=O)N2C[C@H]3CN(Cc4ccccn4)C[C@H]3C2)cc1, the cytotoxicity at 10 µM rises from -3.13% to 3.5%.

First: COC[C@]12COC[C@H]1CN(C(=O)c1ccc(F)cc1C)C2
Second: COC[C@@]12CCC[C@@H]1CN(C(=O)N1CCCC1)C2
The cytotoxicity at 10 µM of the first is lower: -135% for the first, 7.9% for the second.

First: CCn1cc2c(n1)CN(S(=O)(=O)c1ccc(C)cc1)CC2COC (stereo not given)
Second: COCC1CN(Cc2ccc(OC)cc2)Cc2nnn(CC3CC3)c21 (stereo not given)
The cytotoxicity at 10 µM of the first is higher: 5.77% for the first, -2.47% for the second.

Compared with N#Cc1cccc(N2CCCC3(CN(C(=O)[C@H]4CCCO4)CCO3)C2)c1 (stereo not given in full), N#Cc1cccc(N2CCCC3(CCC(=O)N(C4CCCC4)C3)C2)n1 (stereo not given) is lower in cytotoxicity at 10 µM: 3.53% for the first, -0.0436% for the second.

First: c1cnc(NCc2noc3c2CN(C2CCOC2)CC3)nc1 (stereo not given)
Second: Cc1nc(Nc2ncccn2)cc(C2CCCN2Cc2ncc[nH]2)n1 (stereo not given)
The cytotoxicity at 10 µM of the first is higher: -3.71% for the first, -15.3% for the second.

Going from Cc1cccc(CN2CCc3ncnc(Oc4cccnc4)c3CC2)n1 to CCN(C)c1ncnc2c1CCN(Cc1ccoc1)CC2, the cytotoxicity at 10 µM rises from -139% to -0.439%.

Compared with O=C(Cc1ccccn1)N1CCn2cc(Cn3cncn3)nc2C1, CCc1cc(O)n2nc(C3CCCN3C(=O)c3ccccn3)cc2n1 (stereo not given) is higher in cytotoxicity at 10 µM: -129% for the first, -0.805% for the second.

First: O=C(CSC1CCc2ccccc2NC1=O)NCCc1ccco1 (stereo not given)
Second: Cc1occc1C(=O)N1CC[C@@H](N2CCOCC2)[C@@H]1Cc1ccccc1
The cytotoxicity at 10 µM of the first is lower: -13% for the first, -4.09% for the second.

Going from CC(C)(C)NC(=O)COc1ccc(CNCCOc2ccccn2)cc1 to COc1ccccc1NCC(=O)NCc1ccc(-c2ccn[nH]2)cc1, the cytotoxicity at 10 µM rises from -3.76% to -1.99%.

Going from O=C1CN([C@@H]2CC[C@@H](NS(=O)(=O)c3ccccc3F)[C@H]2O)CCN1 to Cc1ccc(CN2CCc3[nH]nc(C(=O)N4CCNC(=O)C4)c3C2)s1, the cytotoxicity at 10 µM rises from 1.06% to 12%.

First: O=C(c1cnco1)N1CCC(Cc2ccc3ncccc3c2)CC1
Second: Nc1nc(C2CCN(C(=O)c3cnco3)CC2)cs1
The cytotoxicity at 10 µM of the first is higher: 7.22% for the first, -3% for the second.

First: Cc1ncsc1CN1C[C@@H](O)[C@](O)(CNC(=O)c2ccccn2)C1
Second: O=C(NCc1cccnc1N1CCCC(O)C1)c1ccc2[nH]nnc2c1 (stereo not given)
The cytotoxicity at 10 µM of the first is lower: -0.973% for the first, 11.4% for the second.

Compared with Cc1cc(C(=O)NC(C)Cc2cccc(Cl)c2)n(C)n1 (stereo not given), CCCc1nccn1-c1cccc(C(C)O)c1 (stereo not given) is lower in cytotoxicity at 10 µM: 10.9% for the first, 5.82% for the second.

Compared with O=C(CNC(=O)C1(c2ccc(F)cc2F)CCC1)Nc1cccnc1, COC(=O)C(c1cc(F)ccc1F)N(C)C(=O)c1cccnc1O (stereo not given) is higher in cytotoxicity at 10 µM: -5.82% for the first, -0.289% for the second.

First: CCNC(=O)CN(CC)S(=O)(=O)c1c(Br)cc2[nH]c(=O)oc2c1Cl
Second: Cc1ccc(C(=O)NCCC(C)C)cc1NS(C)(=O)=O
The cytotoxicity at 10 µM of the first is lower: 9.69% for the first, 10.9% for the second.

First: CC(C)(C)OC(=O)N[C@H]1CCN(C(=O)c2cc(Cl)c[nH]2)C1
Second: CC(C)(C)OC(=O)NCCC(=O)NCC(O)c1cccc(F)c1 (stereo not given)
The cytotoxicity at 10 µM of the first is lower: -2.84% for the first, -2.48% for the second.

Compared with CC(c1nc(C2CC2)no1)N1CCN(CCn2ccccc2=O)CC1 (stereo not given), CC(c1nc(C2CC2)no1)N1CCN(Cc2ccsc2)CC1 (stereo not given) is lower in cytotoxicity at 10 µM: 25.8% for the first, 0.993% for the second.

Going from N#CCSCC(=O)NCC1CCCCC1 to CCCN(C(=O)CN1CCn2c(nnc2C2CC2)C1)C1=CCCCC1, the cytotoxicity at 10 µM falls from 8.32% to 6.19%.

Going from CCS(=O)(=O)CCSc1ccc(Cl)cc1 to CS(=O)(=O)NCc1ccc(NC(=O)CC2=CCCCC2)cc1, the cytotoxicity at 10 µM falls from -1.13% to -2.48%.

First: CCCN(CC(=O)N(C)C)C(=O)c1ccc(-c2nc(C)cs2)cc1
Second: COC(=O)CN(C(=O)c1ccco1)c1cccc(F)c1
The cytotoxicity at 10 µM of the first is lower: -15.7% for the first, -4.81% for the second.

First: Cn1c(NCCC(=O)N2CCCC2)c(C#N)c(=O)n(C)c1=O
Second: Cc1nc2c(cc1C(=O)Nc1ccccc1Cl)c(=O)n(C)c(=O)n2C
The cytotoxicity at 10 µM of the first is lower: -9.28% for the first, -5.06% for the second.

First: CC(C)NC(=O)Nc1ccccc1CN1CCOCC1
Second: O=C(Nc1ccccc1C(=O)N1CCCC1)NC1CCOCC1
The cytotoxicity at 10 µM of the first is higher: 4.89% for the first, -3.27% for the second.

Going from O=C(Nc1ccnc(OC2CCOC2)c1)c1cccs1 (stereo not given) to Cn1nccc1NC(=O)CN1CCc2sccc2C1, the cytotoxicity at 10 µM falls from 5.42% to 1.09%.

First: Cc1nn(CC(O)CN2CCc3ccccc3C2)c(=O)c2ccccc12 (stereo not given)
Second: OCCCN1CCc2[nH]nc(C(c3ccccc3)c3ccccc3)c2C1
The cytotoxicity at 10 µM of the first is higher: 11.1% for the first, -0.869% for the second.

Going from CC(NC(=O)NCc1cscn1)c1ccc(N2CCOCC2)cc1 (stereo not given) to Cn1ccc2c(-c3cc(N)nc(N4CCOCC4)n3)ccnc21, the cytotoxicity at 10 µM falls from -0.736% to -3.67%.

Compared with COc1cc(S(=O)(=O)Nc2cn[nH]c2)ccc1Br, Cc1cccc(NS(=O)(=O)c2cnn(C)c2)c1C#N is higher in cytotoxicity at 10 µM: -1.47% for the first, -0.655% for the second.

Compared with NC(=O)C1CCN(C(=O)c2ccccc2OCc2ccncc2)CC1, CN(C)c1ccccc1C(=O)N1CCCC(c2ccc(C(=O)O)cc2)C1 (stereo not given) is higher in cytotoxicity at 10 µM: 1.02% for the first, 16.2% for the second.

First: COCc1nc(CNc2cccc(-c3csc(C)n3)c2)cs1
Second: CCc1nccn1C1CCCN(C(=O)c2csc(COC)n2)C1 (stereo not given)
The cytotoxicity at 10 µM of the first is higher: 1.98% for the first, -8.11% for the second.

Compared with CN(CC(F)(F)F)C(=O)CNC(=O)N1CCCC(C(F)(F)F)C1 (stereo not given), CCn1nc(C)c(CCNC(=O)C2CCCN(CC(N)=O)C2)c1C (stereo not given) is lower in cytotoxicity at 10 µM: 0.601% for the first, -11.8% for the second.

Going from CN1CCN(C(=O)C2CC=CC2)c2ccccc21 to Cc1n[nH]c(CN2CCN(Cc3ccccc3)[C@@H]3CS(=O)(=O)C[C@@H]32)n1, the cytotoxicity at 10 µM falls from 14.9% to -7.42%.

Compared with Cc1ccc(C2CSCCN2C(=O)C2=CCCC2)o1 (stereo not given), Cc1oc(C)c(C(=O)N2CCCN(Cc3cscn3)CC2)c1C is higher in cytotoxicity at 10 µM: -6.12% for the first, 6.88% for the second.

Compared with Cn1cc(-c2csc(CN3CCOCC3)n2)cn1, Cc1nsc(NC(=O)NC2(CN3CCOCC3)CCCCC2)n1 is higher in cytotoxicity at 10 µM: -11.4% for the first, -3.82% for the second.

Compared with COCCC(=O)N1CC[C@@H]2O[C@@H](C)C[C@H]2C1, CCCc1cc(C(=O)N2C[C@@H](C)[C@](O)(C3CCC3)C2)[nH]n1 is higher in cytotoxicity at 10 µM: -2.78% for the first, 10.1% for the second.

Going from O=c1[nH]c(-c2ccncc2)ncc1-c1ccnc(N2CCOCC2)n1 to CN(Cc1ccc(O)cc1)C(=O)NC1CCCN(c2ncccn2)C1 (stereo not given), the cytotoxicity at 10 µM falls from -1.2% to -9.63%.

First: COc1ccc2nc(CNC(=O)C3CC4(CCNCC4)CN3C)[nH]c2c1 (stereo not given)
Second: COc1ccc(CNC(C)c2ccc3[nH]c(=O)[nH]c3c2)cc1 (stereo not given)
The cytotoxicity at 10 µM of the first is higher: 0.488% for the first, -5.04% for the second.

Compared with c1ccc(Cc2noc(-c3ccc(NCC4CCCOC4)nc3)n2)cc1 (stereo not given), c1ccc(N2CC3(CCN(Cc4cccnc4)C3)C2)nc1 is higher in cytotoxicity at 10 µM: -1.05% for the first, 1.11% for the second.

First: CN(C)S(=O)(=O)N1CC[C@]2(O)CCN(Cc3cccc(F)c3)C[C@@H]2C1
Second: CC[C@@H]1N(Cc2ccncc2)CCC[C@]12CCC(=O)N2C
The cytotoxicity at 10 µM of the first is lower: -5.16% for the first, 10.5% for the second.

First: CN(C)CC(C)(C)Cn1cnc(-c2ccccc2)c1-c1ncc[nH]1
Second: Cn1cnc2c1C(COCc1ccccc1)N(Cc1ccccn1)CC2 (stereo not given)
The cytotoxicity at 10 µM of the first is lower: 9.21% for the first, 9.82% for the second.

Compared with Cc1ccc(NC(=O)C2=CN=S=N2)cc1, COc1ccc(CN2CCCN(C(=O)C(C)n3ccnc3)CC2)cc1 (stereo not given) is lower in cytotoxicity at 10 µM: 3.51% for the first, -14.1% for the second.

Compared with Cc1nnc2n1CCN(C(=O)c1cc(Br)c(Cl)[nH]1)C2, c1coc(CN2CCn3c(COCC4CC4)nnc3C2)c1 is higher in cytotoxicity at 10 µM: -12.7% for the first, 6.28% for the second.

Compared with CC(O)CN1CCN(Cc2nnc(C3CC3)o2)CC1 (stereo not given), CC(C)CN1CCC(N2CCC(C(=O)N(C)C)CC2)CC1 is higher in cytotoxicity at 10 µM: -10% for the first, 16.9% for the second.

Going from CC(C)(C)c1cnc(CN2CCCC2Cn2cccn2)o1 (stereo not given) to CCOC1COC2(CCN(Cc3cccnc3OC)CC2)C1 (stereo not given), the cytotoxicity at 10 µM rises from -9.6% to -2.47%.

First: Cn1c(C2CC2)nc2c1CCN(CCOc1ccc(C#N)cc1)C2
Second: CCCN1CCCn2c(nc(CNC(=O)c3ccsc3)cc2=O)C1
The cytotoxicity at 10 µM of the first is lower: -9.39% for the first, 6.89% for the second.

Going from CCn1cc(C(=O)NCc2csc(Br)c2)cn1 to CCc1cnc(N2C[C@H]3CN(Cc4csc(C)n4)C(=O)[C@H]3C2)nc1, the cytotoxicity at 10 µM rises from 4.84% to 9.43%.

Compared with COc1cc(CN(CCCN(C)C)Cc2ccccn2)cc2c1OCO2, CC(C)c1nn(C)c(Cl)c1CNCc1ccc(N(C)C)nc1 is lower in cytotoxicity at 10 µM: 1.44% for the first, -13.6% for the second.

Compared with CS(=O)(=O)N1CCOCC2(CCN(C(=O)c3cccnc3)CC2)C1, CNC(=O)CN1CCOCC2(CCCN(Cc3cccnc3)C2)C1 (stereo not given) is higher in cytotoxicity at 10 µM: -10.1% for the first, -6.02% for the second.
